Test results as given in ChEMBL document CHEMBL1153525, “Adenosine A2A receptor-antagonist/dopamine D2 receptor-agonist bivalent ligands as pharmacological tools to detect A2A-D2 receptor heteromers” (J Med Chem, 2009).
The source made the active and inactive calls. No cut-off for these calls is given here.

Legend:
[1] = system: Dopamine D2 receptor (Homo sapiens); assay: Displacement of [3H]YM09151-2 from human A2aR/D2R (long isoform) heteromer expressed in mouse Ltk cells by scintillation counting
[2] = molecular target: Adenosine A2A receptor (Homo sapiens) (UniProt P29274); assay: Displacement of [3H]ZM241385 from human A2aR/D2R (long isoform) heteromer expressed in mouse Ltk cells by scintillation counting; type: cell-based
Method in brief: (§1)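 Mouse Ltk fibroblasts were transiently transfected with human A2AR, human D2R (long isoform) or both, and membranes were prepared 48 h later. Membranes were incubated 2 h at 25 °C in 50 mM Tris-HCl pH 7.4 with 10 mM MgCl2 and 2 U/mL ADA, plus 2.1 nM [3H]ZM241385 or 1.9 nM [3H]YM09151-2 and 1 μM test compound. Bound ligand was counted after filtration and expressed as % of specific binding without displacer; three independent experiments.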
Target sequence in this assay (P29274 whole entry, canonical isoform): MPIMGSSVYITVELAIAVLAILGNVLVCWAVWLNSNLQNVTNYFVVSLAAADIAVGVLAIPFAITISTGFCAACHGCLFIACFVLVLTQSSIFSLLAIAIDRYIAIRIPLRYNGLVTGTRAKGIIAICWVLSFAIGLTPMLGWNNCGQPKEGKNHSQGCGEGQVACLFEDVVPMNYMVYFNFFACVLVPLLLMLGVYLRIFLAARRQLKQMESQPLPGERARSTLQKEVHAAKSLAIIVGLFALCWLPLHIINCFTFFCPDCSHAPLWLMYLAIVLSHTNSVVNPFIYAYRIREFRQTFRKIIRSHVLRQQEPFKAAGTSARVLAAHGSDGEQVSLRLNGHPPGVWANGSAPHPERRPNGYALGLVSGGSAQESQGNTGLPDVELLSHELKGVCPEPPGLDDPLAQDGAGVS

[3] = molecular target: Adenosine A2A receptor (Homo sapiens) (UniProt P29274); assay: Displacement of [3H]ZM241385 from human A2aR/D2R (long isoform) coexpressed in mouse Ltk cells by scintillation counting; type: cell-based
Method in brief: as §1
Target sequence in this assay (P29274 whole entry, canonical isoform): as above

[4] = Displacement of [3H]YM09151-2 from D2R (long isoform) dimer in lamb striatum membrane high affinity macroscopic equilibrium dissociation constant by scintillation counting; type: cell membranes, Ovis aries
Method in brief: (§2)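 Lamb striatal membranes (0.3-0.5 mg protein/mL) were incubated 2 h at 25 °C in 50 mM Tris-HCl pH 7.4 with 10 mM MgCl2 and 2 U/mL ADA. Radioligand was 2.1 nM [3H]ZM241385 (A2AR) or 0.9 nM [3H]YM09151-2 (D2R), against 11 competitor concentrations from 0.1 nM to 50 μM in triplicate. Nonspecific binding used 50 μM unlabeled radioligand. After GF/C filtration, counts were fitted to a two-state dimer model for KDB1 and KDB2; three experiments.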

[5] = Displacement of [3H]YM09151-2 from D2R (long isoform) dimer in lamb striatum membrane low affinity macroscopic equilibrium dissociation constant by scintillation counting; type: cell membranes, Ovis aries
Method in brief: as §2

[6] = molecular target: Adenosine A2A receptor (Homo sapiens) (UniProt P29274); assay: Displacement of [3H]ZM241385 from human A2aR expressed in mouse Ltk cells at 1 uM by scintillation counting relative to control; type: cell-based
Method in brief: as §1
Target sequence in this assay (P29274 whole entry, canonical isoform): as above

[7] = molecular target: Adenosine A2A receptor (Homo sapiens) (UniProt P29274); assay: Displacement of [3H]ZM241385 from human A2aR expressed in mouse Ltk cells by scintillation counting relative to control; type: cell-based
Method in brief: as §1
Target sequence in this assay (P29274 whole entry, canonical isoform): as above

[8] = molecular target: D(2) dopamine receptor (Homo sapiens) (UniProt P14416); assay: Displacement of [3H]YM09151-2 from human D2R expressed in mouse Ltk cells by scintillation counting relative to control; type: cell-based
Method in brief: as §1

[9] = molecular target: Adenosine A2A receptor (Homo sapiens) (UniProt P29274); assay: Displacement of [3H]ZM241385 from human A2AR expressed in mouse Ltk cells at 1 uM by scintillation counting relative to control
Target sequence in this assay (P29274 whole entry, looked up, canonical isoform): as the sequence (P29274 whole entry, canonical isoform) above

[10] = Displacement of [3H]ZM241385 from A2aR dimer in lamb striatum membrane assessed as high affinity macroscopic equilibrium dissociation constant by scintillation counting; type: cell membranes, Ovis aries
Method in brief: as §2

Sequence of D(2) dopamine receptor (Homo sapiens) (P14416 whole entry): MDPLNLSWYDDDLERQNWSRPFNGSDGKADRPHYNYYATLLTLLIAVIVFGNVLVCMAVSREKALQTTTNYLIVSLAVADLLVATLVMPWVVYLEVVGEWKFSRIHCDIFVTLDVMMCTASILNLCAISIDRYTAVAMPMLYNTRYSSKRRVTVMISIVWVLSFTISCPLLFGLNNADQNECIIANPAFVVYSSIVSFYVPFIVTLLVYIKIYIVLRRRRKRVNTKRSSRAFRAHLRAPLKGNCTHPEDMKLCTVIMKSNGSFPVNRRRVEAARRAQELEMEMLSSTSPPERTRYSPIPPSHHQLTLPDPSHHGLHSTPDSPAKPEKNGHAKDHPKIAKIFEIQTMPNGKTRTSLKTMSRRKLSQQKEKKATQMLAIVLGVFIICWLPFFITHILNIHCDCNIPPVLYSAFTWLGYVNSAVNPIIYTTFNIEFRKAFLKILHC

SMILES | Activity [1] | Activity [2] | Activity [3] | Ki [4] [µM] | Ki [5] [µM] | Ki [10] [µM] | also measured
CCCN(CCc1ccc(NC(=O)CCC(N)C(=O)NCCCCC(NC(=O)CCC(=O)NCCOCCOCCNC(=O)CCC(=O)NCCOCCOCCNC(=O)CCC(=O)NCCOCCOCCNC(=O)CCC(=O)NCCOCCOCCNC(=O)CCC(=O)NCCOCCOCCNC(=O)CCC(=O)NCCOCCOCCNC(=O)CCC(=O)NCCOCCOCCNC(=O)C(CCCCNC(C)=O)NC(C)=O)C(N)=O)cc1)C1CCc2c(O)cccc2C1 (stereo not given) | Active | – | – | – | – | – | –
CCCN(CCc1ccc(NC(=O)CCC(N)C(=O)NCCCCC(NC(=O)CCC(=O)NCCOCCOCCNC(=O)CCC(=O)NCCOCCOCCNC(=O)CCC(=O)NCCOCCOCCNC(=O)CCC(=O)NCCOCCOCCNC(=O)C(CCCCNC(=O)C(N)CCCCNC(=O)COc2ccc(-c3nc4c([nH]3)c(=O)n(CCC)c(=O)n4CCC)cc2)NC(C)=O)C(N)=O)cc1)C1CCc2c(O)cccc2C1 (stereo not given) | Active | Active | Active | – | – | – | –
CCCN(CCc1ccc(NC(=O)CCC(N)C(=O)NCCCCC(NC(=O)CCC(=O)NCCOCCOCCNC(=O)CCC(=O)NCCOCCOCCNC(=O)CCC(=O)NCCOCCOCCNC(=O)CCC(=O)NCCOCCOCCNC(=O)CCC(=O)NCCOCCOCCNC(=O)CCC(=O)NCCOCCOCCNC(=O)C(CCCCNC(C)=O)NC(C)=O)C(N)=O)cc1)C1CCc2c(O)cccc2C1 (stereo not given) | Active | – | – | – | – | – | –
CCCN(CCc1ccc(NC(=O)CCC(N)C(=O)NCCCCC(NC(=O)CCC(=O)NCCOCCOCCNC(=O)CCC(=O)NCCOCCOCCNC(=O)CCC(=O)NCCOCCOCCNC(=O)C(CCCCNC(C)=O)NC(C)=O)C(N)=O)cc1)C1CCc2c(O)cccc2C1 (stereo not given) | Active | – | – | 0.013 | 9 | – | Activity [6]: Active; Activity [7]: inactive; Activity [8]: inactive; Activity [9]: Active
CCCN(CCc1ccc(NC(=O)CCC(N)C(=O)NCCCCC(NC(=O)CCC(=O)NCCOCCOCCNC(=O)CCC(=O)NCCOCCOCCNC(=O)CCC(=O)NCCOCCOCCNC(=O)CCC(=O)NCCOCCOCCNC(=O)CCC(=O)NCCOCCOCCNC(=O)C(CCCCNC(=O)C(N)CCCCNC(=O)COc2ccc(-c3nc4c([nH]3)c(=O)n(CCC)c(=O)n4CCC)cc2)NC(C)=O)C(N)=O)cc1)C1CCc2c(O)cccc2C1 (stereo not given) | Active | Active | Active | – | – | – | –
CCCN(CCc1ccc(NC(=O)CCC(N)C(=O)NCCCCC(NC(=O)CCC(=O)NCCOCCOCCNC(=O)CCC(=O)NCCOCCOCCNC(=O)CCC(=O)NCCOCCOCCNC(=O)CCC(=O)NCCOCCOCCNC(=O)C(CCCCNC(C)=O)NC(C)=O)C(N)=O)cc1)C1CCc2c(O)cccc2C1 (stereo not given) | Active | – | – | – | – | – | –
CCCN(CCc1ccc(NC(=O)CCC(N)C(=O)NCCCCC(NC(=O)CCC(=O)NCCOCCOCCNC(=O)CCC(=O)NCCOCCOCCNC(=O)CCC(=O)NCCOCCOCCNC(=O)CCC(=O)NCCOCCOCCNC(=O)CCC(=O)NCCOCCOCCNC(=O)CCC(=O)NCCOCCOCCNC(=O)CCC(=O)NCCOCCOCCNC(=O)C(CCCCNC(=O)C(N)CCCCNC(=O)COc2ccc(-c3nc4c([nH]3)c(=O)n(CCC)c(=O)n4CCC)cc2)NC(C)=O)C(N)=O)cc1)C1CCc2c(O)cccc2C1 (stereo not given) | Active | Active | Active | – | – | – | Activity [8]: inactive
CCCN(CCc1ccc(NC(=O)CCC(N)C(=O)NCCCCC(NC(=O)CCC(=O)NCCOCCOCCNC(=O)CCC(=O)NCCOCCOCCNC(=O)CCC(=O)NCCOCCOCCNC(=O)CCC(=O)NCCOCCOCCNC(=O)CCC(=O)NCCOCCOCCNC(=O)CCC(=O)NCCOCCOCCNC(=O)C(CCCCNC(=O)C(N)CCCCNC(=O)COc2ccc(-c3nc4c([nH]3)c(=O)n(CCC)c(=O)n4CCC)cc2)NC(C)=O)C(N)=O)cc1)C1CCc2c(O)cccc2C1 (stereo not given) | Active | Active | Active | – | – | – | –
CCCN(CCc1ccc(NC(=O)CCC(N)C(=O)NCCCCC(NC(=O)CCC(=O)NCCOCCOCCNC(=O)CCC(=O)NCCOCCOCCNC(=O)CCC(=O)NCCOCCOCCNC(=O)CCC(=O)NCCOCCOCCNC(=O)CCC(=O)NCCOCCOCCNC(=O)C(CCCCNC(C)=O)NC(C)=O)C(N)=O)cc1)C1CCc2c(O)cccc2C1 (stereo not given) | Active | – | – | – | – | – | –
CCCn1c(=O)c2[nH]c(-c3ccc(OCC(=O)NCCCCC(N)C(=O)NCCCCC(NC(C)=O)C(=O)NCCOCCOCCNC(=O)CCC(=O)NCCOCCOCCNC(=O)CCC(=O)NCCOCCOCCNC(=O)CCC(=O)NCCOCCOCCNC(=O)CCC(=O)NCCOCCOCCNC(=O)CCC(=O)NCCOCCOCCNC(=O)CCC(=O)NCCOCCOCCNC(=O)CCC(=O)NC(CCCCNC(C)=O)C(N)=O)cc3)nc2n(CCC)c1=O (stereo not given) | – | 17% | – | – | – | – | –
CCCN(CCc1ccc(NC(=O)CCC(N)C(=O)NCCCCC(NC(=O)CCC(=O)NCCOCCOCCNC(=O)CCC(=O)NCCOCCOCCNC(=O)C(CCCCNC(=O)C(N)CCCCNC(=O)COc2ccc(-c3nc4c([nH]3)c(=O)n(CCC)c(=O)n4CCC)cc2)NC(C)=O)C(N)=O)cc1)C1CCc2c(O)cccc2C1 (stereo not given) | Active | Active | Active | 0.0011 | 1.4 | 0.08 | –
CCCN(CCc1ccc(NC(=O)CCC(N)C(=O)NCCCCC(NC(=O)C(CCCCNC(C)=O)NC(C)=O)C(N)=O)cc1)C1CCc2c(O)cccc2C1 (stereo not given) | Active | – | – | 0.004 | 9 | – | –
CCCN(CCc1ccc(NC(=O)CCC(N)C(=O)NCCCCC(NC(=O)CCC(=O)NCCOCCOCCNC(=O)C(CCCCNC(C)=O)NC(C)=O)C(N)=O)cc1)C1CCc2c(O)cccc2C1 (stereo not given) | Active | – | – | 0.011 | 15 | – | Activity [6]: Active; Activity [7]: inactive; Activity [8]: inactive; Activity [9]: Active
CCCN(CCc1ccc(NC(=O)CCC(N)C(=O)NCCCCC(NC(=O)C(CCCCNC(=O)C(N)CCCCNC(=O)COc2ccc(-c3nc4c([nH]3)c(=O)n(CCC)c(=O)n4CCC)cc2)NC(C)=O)C(N)=O)cc1)C1CCc2c(O)cccc2C1 (stereo not given) | Active | Active | Active | 0.001 | 9 | 0.055 | –
CCCn1c(=O)c2[nH]c(-c3ccc(OCC(=O)NCCCCC(N)C(=O)NCCCCC(NC(C)=O)C(=O)NCCOCCOCCNC(=O)CCC(=O)NCCOCCOCCNC(=O)CCC(=O)NCCOCCOCCNC(=O)CCC(=O)NC(CCCCNC(C)=O)C(N)=O)cc3)nc2n(CCC)c1=O (stereo not given) | – | – | – | – | – | 0.364 | Activity [6]: Active; Activity [9]: Active
CCCn1c(=O)c2[nH]c(-c3ccc(OCC(=O)NCCCCC(N)C(=O)NCCCCC(NC(C)=O)C(=O)NCCOCCOCCNC(=O)CCC(=O)NC(CCCCNC(C)=O)C(N)=O)cc3)nc2n(CCC)c1=O (stereo not given) | – | – | – | – | – | 0.246 | Activity [6]: Active; Activity [8]: inactive; Activity [9]: Active
CCCn1c(=O)c2[nH]c(-c3ccc(OCC(=O)NCCCCC(N)C(=O)NCCCCC(NC(C)=O)C(=O)NC(CCCCNC(C)=O)C(N)=O)cc3)nc2n(CCC)c1=O (stereo not given) | – | 58% | – | – | – | 0.16 | –
CCCN(CCc1ccc(NC(=O)CCC(N)C(=O)NCCCCC(NC(=O)CCC(=O)NCCOCCOCCNC(=O)CCC(=O)NCCOCCOCCNC(=O)C(CCCCNC(C)=O)NC(C)=O)C(N)=O)cc1)C1CCc2c(O)cccc2C1 (stereo not given) | Active | – | – | 0.011 | 12 | – | –
CCCn1c(=O)c2[nH]c(-c3ccc(OCC(=O)NCCCCC(N)C(=O)NCCCCC(NC(C)=O)C(=O)NCCOCCOCCNC(=O)CCC(=O)NCCOCCOCCNC(=O)CCC(=O)NC(CCCCNC(C)=O)C(N)=O)cc3)nc2n(CCC)c1=O (stereo not given) | – | – | – | – | – | 0.268 | –
